Measurements taken from PMC4110911 (Bioorganic & medicinal chemistry letters, 2014).

Tests used:
[1] = system: PKC; assay: PepTag non-radioactive PKC assay; type: biochemical; details: read-out: IC50 value, PKC; mean ± standard deviation, triplicate
[2] = system: liver transaminases, aspartate aminotransferase (AST) and alanine transaminase (ALT); assay: Plasma liver transaminase; type: in vivo; details: mice, 5 mg/kg daily by oral gavage for 75 days, vs control mice
[3] = Distribution of compound in tissues and plasma after chronic oral administration; type: in vivo; details: CD1 mice, oral gavage 5 mg/Kg daily for 75 days, n = 4
Procedure, shortened: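 CD1 mice: four treated, two untreated. Test compound was given by oral gavage at 5 mg/Kg once daily for 75 days. Brain, pancreas, liver, kidney, lung and plasma were then assayed for the compound by a previously reported procedure. Levels are in µM as mean ± standard deviation; ND = not detectable.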

| Compound | IC50 [1] | ALT enzyme activity in plasma [2] | AST enzyme activity in plasma [2] | Concentration of 3, Kidney [3] | Concentration of 3, Liver [3] | Concentration of 3, Pancreases [3] | Concentration of 3, Plasma [3] |
| --- | --- | --- | --- | --- | --- | --- | --- |
| COc1cc(NCc2cccc3cccnc23)c2nccc(C)c2c1Oc1cccc(C(F)(F)F)c1 [Compound 7] | 400 ± 13.7 µM | – | – | – | – | – | – |
| COc1cc(NCc2ccc(O)cc2)c2nccc(C)c2c1Oc1cccc(C(F)(F)F)c1 [Compound 3] | 240 ± 21.2 µM | No significant difference | No significant difference | 16.1 ± 2.1 µM | 7.1 ± 0.6 µM | 26.5 ± 6.6 µM | 4.5 ± 0.3 µM |
